Most compounds without a hit are left out; they make up all but 4.6% or so of the library.
TAAR1 antag: antagonists of human TAAR1. AID 624466. CHO RD-HGA16 TAAR1, Fluo-8 calcium fluorescence, antagonist. 360,000 compounds, 1.5% hits. inhibition, % at 3 µM;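 active means inhibition above a per-plate cutoff, the mean inhibition of test compounds on that plate plus 3 SD, cut at about 49% in these data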;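 further: 0% = DMSO plus EC80 beta-PEA response and 100% = DMSO alone without agonist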
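Test system: hTAAR1-expressing CHO RD-HGA16 cells, Gα16-coupled; Probe or stimulus: EC80 β-phenethylamine stimulus; Compound dosing: single nominal final test compound concentration of 3 µM; Timing: 140 s kinetic read after compound, 140 s after agonist; Signal: Fluo-8 calcium-sensitive fluorescence; Measure: % inhibition of agonist calcium response; Controls: DMSO and EC80 PEA controls.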
CHO parental Ca: signal in parental CHO cells, OX1R antagonist counter-screen; inhibition, % at 5.6 µM; parental CHO-K1, ATP-induced calcium, Fluo-8 fluorescence; 330,000 compounds, 0.63% hits; AID 463079;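 active means inhibition above that plate's mean sample inhibition plus 3 SD, cut at about 26% in these data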;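 further: 0% = ATP-challenged DMSO wells and 100% = DMSO wells without ATP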
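Measured by: calcium-sensitive Fluo-8 fluorescence / Test system: CHO parental line / Controls: ATP-challenged DMSO wells low, unchallenged DMSO wells high / Measure: % inhibition / Compound: single nominal dose of 5.6 µM per compound / Replicates: single well per compound, no replicates / Reagent: ATP as calcium-mobilizing challenge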
GPR7 antagonist: antagonists of human GPR7 (neuropeptides B/W receptor 1) | GPR7-expressing cells, fluorescence antagonist assay | P48145 | 290,000 compounds, 1.1% hits | inhibition, % at 4.4 µM | AID 1861; in the data active means inhibition above about 16%, passing the limit was not always enough;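 further: cells stimulated with the agonist NPW; 0% = agonist with vehicle and 100% = vehicle without agonist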
OX1R antag-1: OX1R (human) antagonism; O43613; inhibition, % at 6.6 µM; 330,000 compounds, 1.8% hits; OX1R-expressing cells, FRET antagonist read-out; AID 485270; in the data active means inhibition mostly above about 38%, no sharp cut-off; inactive means mostly below about 40%;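 further: 0% = agonist challenge alone and 100% = reference antagonist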
Target sequence (O43613 whole entry, looked up): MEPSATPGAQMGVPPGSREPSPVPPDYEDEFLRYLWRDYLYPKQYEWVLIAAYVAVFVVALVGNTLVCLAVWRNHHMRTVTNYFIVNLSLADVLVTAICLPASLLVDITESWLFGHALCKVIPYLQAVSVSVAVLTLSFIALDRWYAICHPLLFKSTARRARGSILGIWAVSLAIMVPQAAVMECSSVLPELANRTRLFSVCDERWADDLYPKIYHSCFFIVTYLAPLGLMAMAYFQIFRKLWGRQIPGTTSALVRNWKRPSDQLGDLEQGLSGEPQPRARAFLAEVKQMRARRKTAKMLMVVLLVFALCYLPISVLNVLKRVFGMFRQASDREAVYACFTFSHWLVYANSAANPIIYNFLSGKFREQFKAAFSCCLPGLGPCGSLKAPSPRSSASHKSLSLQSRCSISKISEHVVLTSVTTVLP
TAAR1 agonist: human TAAR1 agonism; CHO RD-HGA16 TAAR1, Fluo-8 calcium fluorescence; vehicle wells 0%, saturating PEA agonist 100%; activation, % at 3 µM; AID 624467; Q96RJ0; 360,000 compounds, 0.99% hits;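 active means activation above the mean activation of all test compounds in the run plus 3 SD, cut at about 38% in these data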
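Assay system – CHO-derived RD-HGA16 cells with stable Gα16 and human TAAR1 · Compound dosing – one-point dosing at 3 µM (nominal) · Incubation – 17-24 h seeding, 75 min 37 °C dye, 30 min RT · Measured by – kinetic Fluo-8 calcium fluorescence · Control set – DMSO vehicle as 0%, PEA at EC100 as 100% · Repeats – single well for each compound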
OX1R antag-2: human HCRTR1 antagonism; O43613; CHO/OX1R cells, Fluo-8 calcium fluorescence, orexin A; inhibition, % at 5 µM; 330,000 compounds, 0.43% hits;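 active means inhibition above its plate's threshold, mean inhibition of all tested compounds on the plate plus 3 SD, cut at about 37% in these data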;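 further: 0% = orexin A challenge wells and 100% = SB-334867-A antagonist wells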
nonsel antag count: nonselective antagonist in TAAR1 antagonist counter-screen; counterscreen cell line, calcium fluorescence, antagonist mode; 2,400 compounds, 77% hits; shares compounds with TAAR1 antag; inhibition, % at 3 µM; in the data active means inhibition above about 22%;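 further: CHO-Ga16 host cells stimulated with ATP at an EC80 level; 0% = agonist EC80 plus vehicle and 100% = vehicle without agonist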
TAAR1 antag conf: confirmation of human TAAR1 antagonists; shares compounds with TAAR1 antag; TAAR1-expressing cells, fluorescence antagonist read-out; inhibition, % at 3 µM; 2,400 compounds, 40% hits; in the data active means inhibition above about 49%;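 further: CHO-Ga16 host cells challenged with agonist PEA near its EC80; 0% = agonist at EC80 plus vehicle and 100% = vehicle with no agonist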
Ga16 nonsel ag: counter-screen for TAAR1 antagonists: nonselective Ga16 agonists; shares compounds with TAAR1 antag; activation, % at 3 µM; Ga16-expressing cells, calcium fluorescence, agonist counterscreen; 2,400 compounds, 18% hits; in the data active means activation above about 12%;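 further: 0% = vehicle wells and 100% = saturating stimulus response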
TAAR1 ag counter: TAAR1 agonism, antagonist counter-screen; shares compounds with TAAR1 antag; hTAAR1 cell line, fluorescence activation, agonist mode; activation, % at 3 µM; 2,400 compounds, 2% hits; AID 651955; in the data active means activation above about 37%;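 further: CHO cells stably expressing TAAR1 with calcium dye readout; 0% = DMSO vehicle and 100% = full agonist response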
Starred values were filed as active, the others as inactive; . = no result shown.

SMILES	TAAR1 antag	CHO parental Ca	GPR7 antagonist	OX1R antag-1	TAAR1 agonist	OX1R antag-2	nonsel antag count	TAAR1 antag conf	Ga16 nonsel ag	TAAR1 ag counter
Cc1ccccc1N(C(=O)c1snc(C(N)=O)c1N)C(C(=O)NC1CCCCC1)c1ccc(O)cc1 (centres undefined)	73*	-9	4	8	3	-11	20	56*	5	3
CCc1ccc(NC(=O)CCC(=O)N2CCSc3ccccc32)cc1	59*	2	-5	17	6	-24	25*	40	6	4
Cc1cc(C)n(C(=O)c2cccc([N+](=O)[O-])c2)n1	1	-4	-15	24	0	-2	.	.	.	.
Cc1ccccc1-c1cccc2c3c([nH]c12)[C@@H]1C[C@H]2[C@@H](C(=O)N1CC3)[C@H](C)ON2C	39	.	.	.	4	.	.	.	.	.
CCOc1ccc(N(C(C)C(=O)N/N=C(\C)c2cccc(NC(=O)c3ccccc3)c2)S(C)(=O)=O)cc1 (centres undefined)	54*	-16	12	46	17	-3	29*	43	7	5
CSc1ncccc1C(=O)Nc1ccc(OC(F)(F)F)cc1	4	-1	8	13	2	3	.	.	.	.
O=C(Oc1ccccc1C(=O)Oc1ccccc1)c1cccnc1	2	-3	-10	8	2	1	.	.	.	.
Cc1nn(-c2ccccc2)c(C)c1/C=N/n1c(-c2ccc(Cl)cc2)n[nH]c1=S	3	-9	-2	3	3	-3	.	.	.	.
Cc1ccc(O)c(NC(=O)CSc2n[nH]c(-c3ccccc3)n2)c1	-7	13	-11	36	7	8	.	.	.	.
CC(C)NC(=O)OC[C@@H]1CSCCS(=O)(=O)N1	10	.	.	.	2	.	.	.	.	.
CCC1CN(C(=O)N2CCC(C(=O)Nc3ccccc3OC)CC2)c2ccccc2O1 (centres undefined)	61*	-21	-4	3	14	-32	22*	42	10	13
O=C(NCCc1ccc(F)cc1)C(=O)NCC1CCCN1S(=O)(=O)c1ccccc1 (centres undefined)	65*	-24	.	58*	16	4	27*	51*	10	14
COc1ccc(-c2csc(/N=C/N(C)C)n2)cc1OC	-1	-14	-12	13	0	-33	.	.	.	.
O=[N+]([O-])c1ccc(N2CCN(c3ccccc3)CC2)cc1	-3	7	2	-4	2	-6	.	.	.	.
COc1ccc2cc(-c3[nH]ncc3CN3CCCN(c4ccccc4)CC3)ccc2c1	106*	-21	-12	6	-2	-27	10	16	22*	56*
CC(C)(C)OC(=O)C(Oc1ccccc1[N+](=O)[O-])C(=O)OC(C)(C)C	-50	.	.	.	-2	.	.	.	.	.
Cc1ccn(C(C)CC(=O)Nc2ccc(-c3ccno3)cc2)n1 (centres undefined)	-12	-1	-9	10	3	-20	.	.	.	.
CCS(=O)(=O)N1Cc2ccccc2CC1C(=O)Nc1nnc(SCc2ccc(F)cc2)s1 (centres undefined)	62*	-15	-2	6	30	-5	32*	43	9	9
CN(C)c1ccc(C(C(=O)NC2CCCCC2)N(Cc2ccco2)C(=O)c2snc(C(N)=O)c2N)cc1 (centres undefined)	58*	-8	-13	13	15	-21	31*	53*	8	12
Cc1nc(-c2ccc(S(=O)(=O)Oc3ccccc3Cl)s2)cs1	79*	58*	2	6	9	9	28*	49*	2	3
Cc1ccc(CNC(=O)c2ccc(COc3ccccc3)cc2)cc1	53*	-7	-15	16	5	-10	14	14	2	2
Cc1ccc(Cn2c(=N)c(C(=O)NC3CCCC3)cc3c(=O)n4ccccc4nc32)cc1	.	-1	0	13	.	-8	.	.	.	.
COc1cc(NC(=O)c2ccccc2OCc2ccccc2)cc(OC)c1OC	61*	-14	3	45*	7	-14	20	47	8	9
O=C(Nc1ccc(Cc2ccncc2)cc1)c1cccc([N+](=O)[O-])c1	29	8	0	8	6	-1	.	.	.	.
N#C/C(=C\c1ccc([N+](=O)[O-])o1)c1nc2ccccc2[nH]1	66*	7	5	14	17	4	49*	61*	20*	25
SMILES	TAAR1 antag	CHO parental Ca	GPR7 antagonist	OX1R antag-1	TAAR1 agonist	OX1R antag-2	nonsel antag count	TAAR1 antag conf	Ga16 nonsel ag	TAAR1 ag counter
O=C1NC[C@@H](c2ccccc2)OC(=O)[C@H](Cc2ccc(F)cc2)C/C=C\C[C@@H]1CC(=O)N(CCO)Cc1ccccc1	67*	3	.	2	27	0	20	44	9	7
CCCc1c(C(=O)N/N=C/c2c[nH]c3ccccc23)nnn1-c1nonc1N	63*	.	.	.	29	.	32*	47	12*	12
O=C(c1nn(Cc2ccccc2)c(=O)c2ccccc12)N1CCN(C/C=C/c2ccccc2)CC1	50*	-23	-4	20	10	-18	18	27	3	4
COc1cc(C(=O)N/N=C/c2cc([N+](=O)[O-])cs2)cc(OC)c1OC	102*	4	-3	16	-4	-18	4	5	0	0
CCN1C(=O)N(C(C)=O)[C@@H]2C[C@H](C(=O)N3CCCC3)[C@H](C)[C@H](c3ccccc3)C[C@@H]21	-2	.	.	.	1	.	.	.	.	.
CCN(CC)S(=O)(=O)c1ccc(OC)c(NC(=O)C(C)Oc2ccc3c(C)cc(=O)oc3c2)c1 (centres undefined)	103*	-14	-1	28	1	-11	8	-8	9	13
COc1ccccc1-c1cc(C(=O)N2CCN(S(=O)(=O)c3ccc(C)cc3)CC2)[nH]n1	74*	-9	-12	8	11	-16	31*	44	9	7
COc1ccc(CC(=O)Nc2nc(-c3cc(OC)ccc3OC)cs2)cc1	55*	-23	-12	25	12	-21	22*	34	7	2
